Legend:
Assay type in all cases: functional
HCT-15 [1] = test: Growth inhibition of human HCT-15 cells assessed as cell growth at 0.01 uM incubated for 48 hrs by sulforhodamine B assay relative to control; conditions: read-out: Activity
A549 = test: Growth inhibition of human A549/ATCC cells assessed as cell growth at 0.01 uM incubated for 48 hrs by sulforhodamine B assay relative to control; conditions: read-out: Activity
In short: (§1)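 NCI Developmental Therapeutics Program NCI60 panel. Compounds that were active in the 10 µM one-dose screen went on to dose–response testing. Growth at each concentration is expressed relative to untreated control (100%). GI50 (concentration giving 50% of maximal inhibition of proliferation) and TGI (concentration giving total growth inhibition) were derived from the curves.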

SF-539 [2] = test: Growth inhibition of human SF-539 cells assessed as cell growth at 100 uM incubated for 48 hrs by sulforhodamine B assay relative to control; conditions: read-out: Activity
LOX IMVI = test: Growth inhibition of human LOX IMVI cells incubated for 48 hrs by sulforhodamine B assay
In short: (§2)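 NCI60 panel at the NCI Developmental Therapeutics Program. Only compounds active in the 10 µM screen went to dose-response testing. GI50, the concentration giving 50% of maximal inhibition of proliferation, and TGI, the concentration giving total growth inhibition, were derived from the dose-response curves.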

MDA-MB-231 = test: Growth inhibition of human MDA-MB-231 cells assessed as cell growth at 100 uM incubated for 48 hrs by sulforhodamine B assay relative to control; conditions: read-out: Activity
786-0 [3] = test: Growth inhibition of human 786-0 cells assessed as cell growth at 0.01 uM incubated for 48 hrs by sulforhodamine B assay relative to control; conditions: read-out: Activity; in short: as §1
786-0 [4] = test: Growth inhibition of human 786-0 cells incubated for 48 hrs by sulforhodamine B assay; conditions: for CC50: read-out: LC50 (the source's name); in short: as §1
IGROV-1 [5] = test: Growth inhibition of human IGROV-1 cells assessed as cell growth at 1 uM incubated for 48 hrs by sulforhodamine B assay relative to control; conditions: read-out: Activity
786-0 [6] = test: Growth inhibition of human 786-0 cells assessed as cell growth at 0.1 uM incubated for 48 hrs by sulforhodamine B assay relative to control; conditions: read-out: Activity; in short: as §1
M14 = test: Growth inhibition of human M14 cells assessed as cell growth at 0.01 uM incubated for 48 hrs by sulforhodamine B assay relative to control; conditions: read-out: Activity
SNB-75 = test: Growth inhibition of human SNB-75 cells assessed as cell growth at 1 uM incubated for 48 hrs by sulforhodamine B assay relative to control; conditions: read-out: Activity
NCI-H226 = test: Growth inhibition of human NCI-H226 cells incubated for 48 hrs by sulforhodamine B assay; conditions: for CC50: read-out: LC50 (the source's name); in short: as §2
IGROV-1 [7] = test: Growth inhibition of human IGROV-1 cells incubated for 48 hrs by sulforhodamine B assay; in short: as §2
A498 = test: Growth inhibition of human A498 cells assessed as cell growth at 0.01 uM incubated for 48 hrs by sulforhodamine B assay relative to control; conditions: read-out: Activity; in short: as §1
OVCAR-3 = test: Growth inhibition of human OVCAR-3 cells assessed as cell growth at 0.01 uM incubated for 48 hrs by sulforhodamine B assay relative to control; conditions: read-out: Activity
CCRF-CEM = test: Growth inhibition of human CCRF-CEM cells incubated for 48 hrs by sulforhodamine B assay; in short: as §1
HCT-116 = test: Growth inhibition of human HCT-116 cells incubated for 48 hrs by sulforhodamine B assay; in short: as §2
UACC-257 = test: Growth inhibition of human UACC-257 cells assessed as cell growth at 100 uM incubated for 48 hrs by sulforhodamine B assay relative to control; conditions: read-out: Activity
SK-MEL-28 [8] = test: Growth inhibition of human SK-MEL-28 cells assessed as cell growth at 1 uM incubated for 48 hrs by sulforhodamine B assay relative to control; conditions: read-out: Activity
OVCAR-8 = test: Growth inhibition of human OVCAR-8 cells assessed as cell growth at 0.01 uM incubated for 48 hrs by sulforhodamine B assay relative to control; conditions: read-out: Activity
HCT-15 [9] = test: Growth inhibition of human HCT-15 cells incubated for 48 hrs by sulforhodamine B assay; in short: as §2
U-251 = test: Growth inhibition of human U-251 cells incubated for 48 hrs by sulforhodamine B assay
In short: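 NCI DTP 60-line human tumour panel. Dose-response curves were run only for ligands active in the initial 10 µM screen. GI50 (concentration giving 50% of maximal inhibition of proliferation) and TGI (concentration giving total growth inhibition) were derived from these curves.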

SR = test: Growth inhibition of human SR cells assessed as cell growth at 0.1 uM incubated for 48 hrs by sulforhodamine B assay relative to control; conditions: read-out: Activity
NCI-H460 = test: Growth inhibition of human NCI-H460 cells assessed as cell growth at 100 uM incubated for 48 hrs by sulforhodamine B assay relative to control; conditions: read-out: Activity
SK-OV-3 = test: Growth inhibition of human SK-OV-3 cells assessed as cell growth at 100 uM incubated for 48 hrs by sulforhodamine B assay relative to control; conditions: read-out: Activity
SF-539 [10] = test: Growth inhibition of human SF-539 cells assessed as cell growth at 0.1 uM incubated for 48 hrs by sulforhodamine B assay relative to control; conditions: read-out: Activity
T47D = test: Growth inhibition of human T47D cells assessed as cell growth at 1 uM incubated for 48 hrs by sulforhodamine B assay relative to control; conditions: read-out: Activity
COLO 205 = test: Growth inhibition of human COLO 205 cells assessed as cell growth at 1 uM incubated for 48 hrs by sulforhodamine B assay relative to control; conditions: read-out: Activity; in short: as §1
HOP-62 = test: Growth inhibition of human HOP-62 cells assessed as cell growth at 1 uM incubated for 48 hrs by sulforhodamine B assay relative to control; conditions: read-out: Activity
NCI-H522 = test: Growth inhibition of human NCI-H522 cells incubated for 48 hrs by sulforhodamine B assay; in short: as §2
DU-145 = test: Growth inhibition of human DU-145 cells assessed as cell growth at 0.01 uM incubated for 48 hrs by sulforhodamine B assay relative to control; conditions: read-out: Activity; in short: as §1
SK-MEL-28 [11] = test: Growth inhibition of human SK-MEL-28 cells assessed as cell growth at 100 uM incubated for 48 hrs by sulforhodamine B assay relative to control; conditions: read-out: Activity
SNB-19 = test: Growth inhibition of human SNB-19 cells assessed as cell growth at 0.1 uM incubated for 48 hrs by sulforhodamine B assay relative to control; conditions: read-out: Activity
UACC-62 = test: Growth inhibition of human UACC-62 cells assessed as cell growth at 1 uM incubated for 48 hrs by sulforhodamine B assay relative to control; conditions: read-out: Activity

## Cc1ccc(NC(=O)c2sc3nc4c(cc3c2N)C(=O)CCC4)cc1C
HCT-15 [1]
  growth at 0.01 µM: 95%
A549
  growth at 0.01 µM: 100%
SF-539 [2]
  growth at 100 µM: 7%
LOX IMVI
  GI50: 0.716 µM
  LC50: > 100 µM
  TGI: > 100 µM
MDA-MB-231
  growth at 100 µM: 24%
786-0 [3]
  growth at 0.01 µM: 98%
786-0 [4]
  GI50: 0.614 µM
  TGI: > 100 µM
  CC50: > 100 µM
IGROV-1 [5]
  growth at 1 µM: 51%
786-0 [6]
  growth at 0.1 µM: 88%
M14
  growth at 0.01 µM: 96%
SNB-75
  growth at 1 µM: -7%
NCI-H226
  GI50: 22.4 µM
  TGI: > 100 µM
  CC50: > 100 µM
IGROV-1 [7]
  GI50: 1.09 µM
  LC50: > 100 µM
  TGI: > 100 µM
A498
  growth at 0.01 µM: 89%
OVCAR-3
  growth at 0.01 µM: 102%
CCRF-CEM
  GI50: 0.334 µM
  LC50: > 100 µM
  TGI: ≥ 100 µM
HCT-116
  GI50: 0.527 µM
  LC50 (concentration killing 50% of cells): > 100 µM
  TGI: > 100 µM
UACC-257
  growth at 100 µM: 35%
SK-MEL-28 [8]
  growth at 1 µM: 51%
OVCAR-8
  growth at 0.01 µM: 97%
HCT-15 [9]
  GI50: 0.486 µM
  LC50: > 100 µM
  TGI: > 100 µM
U-251
  GI50: 0.68 µM
  LC50 (concentration killing 50% of cells): > 100 µM
  TGI: ≥ 100 µM
SR
  growth at 0.1 µM: 108%
NCI-H460
  growth at 100 µM: -9%
SK-OV-3
  growth at 100 µM: 8%
SF-539 [10]
  growth at 0.1 µM: 90%
T47D
  growth at 1 µM: 23%
COLO 205
  growth at 1 µM: -13%
HOP-62
  growth at 1 µM: 40%
NCI-H522
  GI50: 0.256 µM
  LC50: > 100 µM
  TGI: 20 µM
DU-145
  growth at 0.01 µM: 104%
SK-MEL-28 [11]
  growth at 100 µM: 25%
SNB-19
  growth at 0.1 µM: 88%

## CCc1cccc(C)c1NC(=O)c1sc2nc3c(cc2c1N)C(=O)CCC3
HCT-15 [1]
  growth at 0.01 µM: 93%
A549
  growth at 0.01 µM: 96%
SF-539 [2]
  growth at 100 µM: 2%
LOX IMVI
  GI50: 0.724 µM
  LC50: > 100 µM
  TGI: > 100 µM
MDA-MB-231
  growth at 100 µM: 24%
786-0 [3]
  growth at 0.01 µM: 86%
786-0 [4]
  GI50: 0.542 µM
  TGI: > 100 µM
  CC50: > 100 µM
IGROV-1 [5]
  growth at 1 µM: 59%
786-0 [6]
  growth at 0.1 µM: 89%
M14
  growth at 0.01 µM: 96%
SNB-75
  growth at 1 µM: -2%
NCI-H226
  GI50: 0.182 µM
  TGI: > 100 µM
  CC50: > 100 µM
IGROV-1 [7]
  GI50: 0.111 µM
  LC50: > 100 µM
  TGI: > 100 µM
A498
  growth at 0.01 µM: 80%
OVCAR-3
  growth at 0.01 µM: 101%
CCRF-CEM
  GI50: 0.346 µM
  LC50: > 100 µM
  TGI: ≥ 100 µM
HCT-116
  GI50: 0.471 µM
  LC50 (concentration killing 50% of cells): > 100 µM
  TGI: > 100 µM
UACC-257
  growth at 100 µM: -13%
SK-MEL-28 [8]
  growth at 1 µM: 48%
OVCAR-8
  growth at 0.01 µM: 99%
HCT-15 [9]
  GI50: 0.471 µM
  LC50: > 100 µM
  TGI: > 100 µM
UACC-62
  growth at 1 µM: 37%
U-251
  GI50: 0.57 µM
  LC50 (concentration killing 50% of cells): > 100 µM
  TGI: > 100 µM
SR
  growth at 0.1 µM: 101%
NCI-H460
  growth at 100 µM: -33%
SF-539 [10]
  growth at 0.1 µM: 89%
T47D
  growth at 1 µM: 28%
COLO 205
  growth at 1 µM: -19%
HOP-62
  growth at 1 µM: 52%
DU-145
  growth at 0.01 µM: 101%
SK-MEL-28 [11]
  growth at 100 µM: 11%
SNB-19
  growth at 0.1 µM: 91%
